Values belong to the molecule of their own block, whether it stands above or below them. Active and inactive are the calls of the source. The calls are words filed in the database; no cut-off is given here.
Tests used:
[1] = tested on: NTUB1; assay: Increase in intracellular reactive oxygen species level in human NTUB1 cells at 40 uM after 24 hrs in presence of 1 mM N-acetyl-cysteine by DCFH-DA staining; format: functional, cell-based
Method in brief: (§1)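 NTUB1 cells treated for 24 or 48 h, with or without 1 mM N-acetylcysteine. DCFH-DA (10 µM) added 30 min before harvest; cells then trypsinized, PBS-washed, and DCF green fluorescence read at once by flow cytometry through a 525 nm band-pass filter. Three independent experiments.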

[2] = Induction of apoptosis in human NTUB1 cells assessed as accumulation at subG1 phase at 40 uM after 24 hrs using propidium iodide staining by flow cytometry; format: functional
Method in brief: (§2)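 NTUB1 cells plated at 8 × 10⁵ per 10 cm dish and exposed to compound for 24 or 48 h; untreated controls got medium alone. Cells trypsinized, PBS-washed and fixed overnight in ice-cold MeOH at −20 °C, then stained with 50 µg/mL propidium iodide plus RNase A. DNA content was read by flow cytometry, with apoptosis taken as sub-G1 accumulation. Three independent experiments.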

[3] = tested on: PC-3; assay: Cytotoxicity against human PC3 cells at 50 uM after 72 hrs by MTT assay; format: functional, cell-based
Method in brief: (§3)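 Cells grown in RPMI 1640 with 10% FBS, penicillin/streptomycin and 2 mM L-glutamine at 37 °C under 5% CO₂. Seeded 1800 cells/well, left overnight, then given graded compound concentrations for 72 h; compounds diluted from DMSO, 0.1% DMSO in medium and in controls. MTT 2 mg/mL in PBS for 3 h, formazan dissolved in DMSO, absorbance 540 nm. Viability given as % of control; IC50 by median-effect analysis, mean ± SD.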

[4] = Induction of apoptosis in human NTUB1 cells assessed as accumulation at subG1 phase at 20 uM after 24 hrs using propidium iodide staining by flow cytometry; format: functional; method in brief: as §2
[5] = tested on: NTUB1; assay: Increase in intracellular reactive oxygen species level in human NTUB1 cells at 20 uM after 48 hrs by DCFH-DA staining; format: functional, cell-based; method in brief: as §1
[6] = tested on: NTUB1; assay: Increase in intracellular reactive oxygen species level in human NTUB1 cells at 40 uM after 48 hrs in presence of 1 mM N-acetyl-cysteine by DCFH-DA staining; format: functional, cell-based; method in brief: as §1
[7] = Cell cycle arrest in human NTUB1 cells assessed as accumulation at S phase at 40 uM after 24 hrs using propidium iodide staining by flow cytometry; format: functional, cell-based; method in brief: as §2
[8] = Cell cycle arrest in human NTUB1 cells assessed as accumulation at S phase at 10 uM after 24 hrs using propidium iodide staining by flow cytometry; format: functional, cell-based; method in brief: as §2
[9] = Cell cycle arrest in human NTUB1 cells assessed as accumulation at G2/M phase at 20 uM after 24 hrs using propidium iodide staining by flow cytometry; format: functional, cell-based; method in brief: as §2
[10] = Induction of apoptosis in human NTUB1 cells assessed as accumulation at subG1 phase at 10 uM after 24 hrs using propidium iodide staining by flow cytometry; format: functional; method in brief: as §2
[11] = tested on: NTUB1; assay: Increase in intracellular reactive oxygen species level in human NTUB1 cells at 40 uM after 24 hrs by DCFH-DA staining; format: functional, cell-based; method in brief: as §1
[12] = Cell cycle arrest in human NTUB1 cells assessed as accumulation at G1 phase at 20 uM after 48 hrs using propidium iodide staining by flow cytometry; format: functional, cell-based; method in brief: as §2
[13] = Cell cycle arrest in human NTUB1 cells assessed as accumulation at G2/M phase at 20 uM after 48 hrs using propidium iodide staining by flow cytometry; format: functional, cell-based; method in brief: as §2
[14] = tested on: NTUB1; assay: Increase in intracellular reactive oxygen species level in human NTUB1 cells at 20 uM after 48 hrs in presence of 1 mM N-acetyl-cysteine by DCFH-DA staining; format: functional, cell-based; method in brief: as §1
[15] = Induction of apoptosis in human NTUB1 cells assessed as accumulation at subG1 phase at 20 uM after 48 hrs using propidium iodide staining by flow cytometry; format: functional; method in brief: as §2
[16] = Cell cycle arrest in human NTUB1 cells assessed as accumulation at S phase at 40 uM after 48 hrs using propidium iodide staining by flow cytometry; format: functional, cell-based; method in brief: as §2
[17] = Cell cycle arrest in human NTUB1 cells assessed as accumulation at S phase at 20 uM after 24 hrs using propidium iodide staining by flow cytometry; format: functional, cell-based; method in brief: as §2
[18] = Cytotoxicity against human NTUB1 cells after 72 hrs by MTT assay; format: functional, cell-based; details: NTUB1, 72 h; method in brief: as §3
[19] = Cell cycle arrest in human NTUB1 cells assessed as accumulation at S phase at 20 uM after 48 hrs using propidium iodide staining by flow cytometry; format: functional, cell-based; method in brief: as §2
[20] = Cell cycle arrest in human NTUB1 cells assessed as accumulation at G1 phase at 20 uM after 24 hrs using propidium iodide staining by flow cytometry; format: functional, cell-based; method in brief: as §2
[21] = Cell cycle arrest in human NTUB1 cells assessed as accumulation at G1 phase at 40 uM after 48 hrs using propidium iodide staining by flow cytometry; format: functional, cell-based; method in brief: as §2
[22] = Cell cycle arrest in human NTUB1 cells assessed as accumulation at G2/M phase at 40 uM after 48 hrs using propidium iodide staining by flow cytometry; format: functional, cell-based; method in brief: as §2
[23] = Induction of apoptosis in human NTUB1 cells assessed as accumulation at subG1 phase at 40 uM after 48 hrs using propidium iodide staining by flow cytometry; format: functional; method in brief: as §2
[24] = tested on: NTUB1; assay: Increase in intracellular reactive oxygen species level in human NTUB1 cells at 40 uM after 48 hrs by DCFH-DA staining; format: functional, cell-based; method in brief: as §1
[25] = Cell cycle arrest in human NTUB1 cells assessed as accumulation at G2/M phase at 10 uM after 24 hrs using propidium iodide staining by flow cytometry; format: functional, cell-based; method in brief: as §2
[26] = Cell cycle arrest in human NTUB1 cells assessed as accumulation at G1 phase at 10 uM after 24 hrs using propidium iodide staining by flow cytometry; format: functional, cell-based; method in brief: as §2
[27] = Cell cycle arrest in human NTUB1 cells assessed as accumulation at G1 phase at 40 uM after 24 hrs using propidium iodide staining by flow cytometry; format: functional, cell-based; method in brief: as §2
[28] = tested on: A549; assay: Cytotoxicity against human A549 cells at 50 uM after 72 hrs by MTT assay; format: functional, cell-based; method in brief: as §3
[29] = Cell cycle arrest in human NTUB1 cells assessed as accumulation at G2/M phase at 40 uM after 24 hrs using propidium iodide staining by flow cytometry; format: functional, cell-based; method in brief: as §2
[30] = tested on: NTUB1; assay: Increase in intracellular reactive oxygen species level in human NTUB1 cells at 20 uM after 24 hrs by DCFH-DA staining; format: functional, cell-based; method in brief: as §1
[31] = Cell cycle arrest in human NTUB1 cells assessed as accumulation at S phase at 50 uM after 24 hrs using propidium iodide staining by flow cytometry; format: functional, cell-based; method in brief: as §2
[32] = Induction of apoptosis in human NTUB1 cells assessed as accumulation at subG1 phase at 50 uM after 24 hrs using propidium iodide staining by flow cytometry; format: functional; method in brief: as §2
[33] = Cell cycle arrest in human NTUB1 cells assessed as accumulation at G1 phase at 50 uM after 48 hrs using propidium iodide staining by flow cytometry; format: functional, cell-based; method in brief: as §2
[34] = Induction of apoptosis in human NTUB1 cells assessed as accumulation at subG1 phase at 50 uM after 48 hrs using propidium iodide staining by flow cytometry; format: functional; method in brief: as §2
[35] = tested on: NTUB1; assay: Increase in intracellular reactive oxygen species level in human NTUB1 cells at 20 uM after 24 hrs in presence of 1 mM N-acetyl-cysteine by DCFH-DA staining; format: functional, cell-based; method in brief: as §1
[36] = Cell cycle arrest in human NTUB1 cells assessed as accumulation at G2/M phase at 50 uM after 48 hrs using propidium iodide staining by flow cytometry; format: functional, cell-based; method in brief: as §2
[37] = biological target: Tubulin (Homo sapiens) (UniProt P68371+Q9H4B7+P0DPH7+P68366+Q13509+Q71U36+P04350+Q3ZCM7+P07437+P68363+Q9BQE3+Q6PEY2+Q13885+Q9BVA1+Q9BUF5); assay: Inhibition of tubulin polymerization in human NTUB1 cells assessed as blockade of microtubule assembly at 50 uM by indirect immunofluorescence staining; format: cell-based
Method in brief: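 NTUB1 cells on coverslips were treated for 24 h, then fixed in 2% formaldehyde/PBS for 20 min and in cold methanol (−20 °C) for 3 min. Stained with anti-α-tubulin monoclonal antibody for 3 h at room temperature, then rhodamine-conjugated secondary antibody for 1 h in the dark. Mounted in 80% glycerol/PBS and examined by fluorescence microscopy.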

[38] = tested on: NTUB1; assay: Increase in intracellular reactive oxygen species level in human NTUB1 cells at 50 uM after 24 hrs by DCFH-DA staining; format: functional, cell-based; method in brief: as §1
[39] = tested on: NTUB1; assay: Increase in intracellular reactive oxygen species level in human NTUB1 cells at 50 uM after 48 hrs in presence of 1 mM N-acetyl-cysteine by DCFH-DA staining; format: functional, cell-based; method in brief: as §1
[40] = tested on: NTUB1; assay: Increase in intracellular reactive oxygen species level in human NTUB1 cells at 50 uM after 24 hrs in presence of 1 mM N-acetyl-cysteine by DCFH-DA staining; format: functional, cell-based; method in brief: as §1
[41] = Cell cycle arrest in human NTUB1 cells assessed as accumulation at G1 phase at 50 uM after 24 hrs using propidium iodide staining by flow cytometry; format: functional, cell-based; method in brief: as §2
[42] = Cell cycle arrest in human NTUB1 cells assessed as accumulation at S phase at 50 uM after 48 hrs using propidium iodide staining by flow cytometry; format: functional, cell-based; method in brief: as §2
[43] = tested on: NTUB1; assay: Increase in intracellular reactive oxygen species level in human NTUB1 cells at 50 uM after 48 hrs by DCFH-DA staining; format: functional, cell-based; method in brief: as §1
[44] = Cell cycle arrest in human NTUB1 cells assessed as accumulation at G2/M phase at 50 uM after 24 hrs using propidium iodide staining by flow cytometry; format: functional, cell-based; method in brief: as §2

SMILES: CC(C)OC(=O)[C@]12CC[C@@H](C)[C@H](C)[C@H]1C1=CC[C@@H]3[C@@]4(C)CC[C@H](O)C(C)(C)[C@@H]4CC[C@@]3(C)[C@]1(C)CC2
Activity [1]: inactive
Activity [2]: 23.73%
Activity [3]: Active
Activity [4]: 23.5%
Activity [5]: Active
Activity [6]: Active
Activity [7]: 4.53%
Activity [8]: 31.7%
Activity [9]: 9.18%
Activity [10]: 13.8%
Activity [11]: Active
Activity [12]: 52.1%
Activity [13]: 16.2%
Activity [14]: Active
Activity [15]: 6.73%
Activity [16]: 1.31%
Activity [17]: 15.8%
IC50 [18]: 7.97 µM
Activity [19]: 20.5%
Activity [20]: 51%
Activity [21]: 8.53%
Activity [22]: 1.96%
Activity [23]: 43.81%
Activity [24]: Active
Activity [25]: 15.3%
Activity [26]: 33.9%
Activity [27]: 58.1%
Activity [28]: Active
Activity [29]: 11%

Activity [37]: Active
SMILES: C=C(C)[C@@H]1CC[C@]2(C)[C@H](CC=C3[C@@H]4[C@@H](C)[C@H](C)CC[C@]4(C(=O)O)CC[C@]32C)[C@@]1(C)CCC(=O)O
Activity [3]: Active
Activity [4]: 21.68%
Activity [5]: Active
Activity [30]: Active
Activity [31]: 6.9%
Activity [9]: 10.9%
Activity [12]: 52.2%
Activity [32]: 25.75%
Activity [33]: 66.4%
Activity [34]: 14%
Activity [13]: 16.6%
Activity [14]: Active
Activity [15]: 5.12%
Activity [35]: inactive
Activity [36]: 11.1%
Activity [38]: Active
Activity [39]: Active
Activity [17]: 23.7%
IC50 [18]: 25.5 µM
Activity [19]: 20.6%
Activity [40]: inactive
Activity [20]: 41.3%
Activity [41]: 52.2%
Activity [42]: 3.05%
Activity [43]: Active
Activity [28]: Active
Activity [44]: 13.1%

Source: ChEMBL document CHEMBL1152612, “Ursolic acid derivatives induce cell cycle arrest and apoptosis in NTUB1 cells associated with reactive oxygen species” (Bioorg Med Chem, 2009)
